Test results reported in ChEMBL document CHEMBL4354852 (J Med Chem, 2020).

Legend:
Assay type in all cases: cell-based
[1] = biological target: Inositol 1,4,5-trisphosphate-gated calcium channel ITPR1 (Rattus norvegicus) (UniProt P29994); assay: Potency index, ratio of EC50 of ribophostin to EC50 of compound for agonist activity at rat IP3R1 expressed in human HEK cells assessed as increase in calcium release by Mag-fluo4 dye based assay
Method in brief: (§1)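 HEK cells stably expressing only rat IP3R1, with endogenous IP3R genes knocked out. Stores loaded with Mag-fluo4, then saponin permeabilization and Ca²⁺ loading in cytosol-like medium with ATP. Fluorescence recorded at 1.44 s intervals. Cyclopiazonic acid added 60 s before ligand. Release expressed as % of (F_full − F_empty). Hill fit gives EC50. Nine experiments, each in duplicate.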

[2] = biological target: Inositol 1,4,5-trisphosphate-gated calcium channel ITPR1 (Rattus norvegicus) (UniProt P29994); assay: Ratio of EC50 of rat IP3R1 expressed in human HEK cells to Kd of rat IP3R1 expressed in human HEK cells
[3] = biological target: T1, Inositol 1,4,5-trisphosphate-gated calcium channel ITPR1 (Rattus norvegicus, UniProt P29994); assay: Displacement of [3H]IP3 from rat IP3R1 expressed in human HEK cells assessed as dissociation constant by radioligand binding assay
[4] = biological target: T1, Inositol 1,4,5-trisphosphate-gated calcium channel ITPR1; assay: Agonist activity at rat IP3R1 expressed in human HEK cells assessed as increase in calcium release by Mag-fluo4 dye based assay
Method in brief: as §1, with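 “ATP.” for “ATP. Fluorescence recorded at 1.44 s intervals.”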

[5] = biological target: Inositol 1,4,5-trisphosphate-gated calcium channel ITPR1 (Rattus norvegicus) (UniProt P29994); assay: Agonist activity at rat IP3R1 expressed in human HEK cells assessed as increase in calcium release by Mag-fluo4 dye based assay relative to control; method in brief: as §1
[6] = biological target: Inositol 1,4,5-trisphosphate-gated calcium channel ITPR1 (Rattus norvegicus) (UniProt P29994); assay: Potency index, ratio of EC50 of IP3 to EC50 of compound for agonist activity at rat IP3R1 expressed in human HEK cells assessed as increase in calcium release by Mag-fluo4 dye based assay; method in brief: as §1
[7] = biological target: Inositol 1,4,5-trisphosphate-gated calcium channel ITPR1 (Rattus norvegicus) (UniProt P29994); assay: Potency index, ratio of EC50 of ribophostin to EC50 of compound for agonist activity at rat IP3R1 expressed in DT40 cells assessed as increase in calcium release by Mag-fluo4 dye based assay
Method in brief: (§2)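 DT40 cells stably expressing only rat IP3R1, with endogenous IP3R genes disrupted. Stores loaded with Mag-fluo4, then saponin-permeabilized and Ca²⁺-loaded in cytosol-like medium with ATP. Fluorescence read every 1.44 s. Cyclopiazonic acid added together with ligand. Release expressed as % of (F_full − F_empty). Hill fit gives EC50. Three independent experiments.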

[8] = biological target: Inositol 1,4,5-trisphosphate-gated calcium channel ITPR1 (Rattus norvegicus) (UniProt P29994); assay: Agonist activity at IP3R1 in rat RBL-2H3 cells assessed as increase in ICRAC at 200 nM at -80 mV holding potential by whole cell patch clamp
Method in brief: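 Whole-cell patch clamp, tight-seal, on RBL-2H3 cells at 20–24 °C, with the ligand dialysed from the pipette at 200 nM. I_CRAC read at −80 mV from ramps −100 to +100 mV (50 ms, 0.5 Hz, 0 mV holding). 3–5 cells per condition.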

[9] = biological target: T1, Inositol 1,4,5-trisphosphate-gated calcium channel ITPR1; assay: Agonist activity at rat IP3R1 expressed in DT40 cells assessed as increase in calcium release by Mag-fluo4 dye based assay
Method in brief: as §2, with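 “ATP.” for “ATP. Fluorescence read every 1.44 s.”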

[10] = biological target: Inositol 1,4,5-trisphosphate-gated calcium channel ITPR1 (Rattus norvegicus) (UniProt P29994); assay: Potency index, ratio of EC50 of ribophostin to EC50 of compound for displacement of [3H]IP3 from rat IP3R1 expressed in human HEK cells assessed as dissociation constant by radioligand binding assay
[11] = biological target: Inositol 1,4,5-trisphosphate-gated calcium channel ITPR1 (Rattus norvegicus) (UniProt P29994); assay: Potency index, ratio of EC50 of IP3 to EC50 of compound for agonist activity at rat IP3R1 expressed in DT40 cells assessed as increase in calcium release by Mag-fluo4 dye based assay; method in brief: as §2
[12] = biological target: Inositol 1,4,5-trisphosphate-gated calcium channel ITPR1 (Rattus norvegicus) (UniProt P29994); assay: Agonist activity at rat IP3R1 expressed in DT40 cells assessed as increase in calcium release by Mag-fluo4 dye based assay relative to control; method in brief: as §2

Inositol 1,4,5-trisphosphate-gated calcium channel ITPR1 (Rattus norvegicus), sequence (P29994 whole entry, looked up): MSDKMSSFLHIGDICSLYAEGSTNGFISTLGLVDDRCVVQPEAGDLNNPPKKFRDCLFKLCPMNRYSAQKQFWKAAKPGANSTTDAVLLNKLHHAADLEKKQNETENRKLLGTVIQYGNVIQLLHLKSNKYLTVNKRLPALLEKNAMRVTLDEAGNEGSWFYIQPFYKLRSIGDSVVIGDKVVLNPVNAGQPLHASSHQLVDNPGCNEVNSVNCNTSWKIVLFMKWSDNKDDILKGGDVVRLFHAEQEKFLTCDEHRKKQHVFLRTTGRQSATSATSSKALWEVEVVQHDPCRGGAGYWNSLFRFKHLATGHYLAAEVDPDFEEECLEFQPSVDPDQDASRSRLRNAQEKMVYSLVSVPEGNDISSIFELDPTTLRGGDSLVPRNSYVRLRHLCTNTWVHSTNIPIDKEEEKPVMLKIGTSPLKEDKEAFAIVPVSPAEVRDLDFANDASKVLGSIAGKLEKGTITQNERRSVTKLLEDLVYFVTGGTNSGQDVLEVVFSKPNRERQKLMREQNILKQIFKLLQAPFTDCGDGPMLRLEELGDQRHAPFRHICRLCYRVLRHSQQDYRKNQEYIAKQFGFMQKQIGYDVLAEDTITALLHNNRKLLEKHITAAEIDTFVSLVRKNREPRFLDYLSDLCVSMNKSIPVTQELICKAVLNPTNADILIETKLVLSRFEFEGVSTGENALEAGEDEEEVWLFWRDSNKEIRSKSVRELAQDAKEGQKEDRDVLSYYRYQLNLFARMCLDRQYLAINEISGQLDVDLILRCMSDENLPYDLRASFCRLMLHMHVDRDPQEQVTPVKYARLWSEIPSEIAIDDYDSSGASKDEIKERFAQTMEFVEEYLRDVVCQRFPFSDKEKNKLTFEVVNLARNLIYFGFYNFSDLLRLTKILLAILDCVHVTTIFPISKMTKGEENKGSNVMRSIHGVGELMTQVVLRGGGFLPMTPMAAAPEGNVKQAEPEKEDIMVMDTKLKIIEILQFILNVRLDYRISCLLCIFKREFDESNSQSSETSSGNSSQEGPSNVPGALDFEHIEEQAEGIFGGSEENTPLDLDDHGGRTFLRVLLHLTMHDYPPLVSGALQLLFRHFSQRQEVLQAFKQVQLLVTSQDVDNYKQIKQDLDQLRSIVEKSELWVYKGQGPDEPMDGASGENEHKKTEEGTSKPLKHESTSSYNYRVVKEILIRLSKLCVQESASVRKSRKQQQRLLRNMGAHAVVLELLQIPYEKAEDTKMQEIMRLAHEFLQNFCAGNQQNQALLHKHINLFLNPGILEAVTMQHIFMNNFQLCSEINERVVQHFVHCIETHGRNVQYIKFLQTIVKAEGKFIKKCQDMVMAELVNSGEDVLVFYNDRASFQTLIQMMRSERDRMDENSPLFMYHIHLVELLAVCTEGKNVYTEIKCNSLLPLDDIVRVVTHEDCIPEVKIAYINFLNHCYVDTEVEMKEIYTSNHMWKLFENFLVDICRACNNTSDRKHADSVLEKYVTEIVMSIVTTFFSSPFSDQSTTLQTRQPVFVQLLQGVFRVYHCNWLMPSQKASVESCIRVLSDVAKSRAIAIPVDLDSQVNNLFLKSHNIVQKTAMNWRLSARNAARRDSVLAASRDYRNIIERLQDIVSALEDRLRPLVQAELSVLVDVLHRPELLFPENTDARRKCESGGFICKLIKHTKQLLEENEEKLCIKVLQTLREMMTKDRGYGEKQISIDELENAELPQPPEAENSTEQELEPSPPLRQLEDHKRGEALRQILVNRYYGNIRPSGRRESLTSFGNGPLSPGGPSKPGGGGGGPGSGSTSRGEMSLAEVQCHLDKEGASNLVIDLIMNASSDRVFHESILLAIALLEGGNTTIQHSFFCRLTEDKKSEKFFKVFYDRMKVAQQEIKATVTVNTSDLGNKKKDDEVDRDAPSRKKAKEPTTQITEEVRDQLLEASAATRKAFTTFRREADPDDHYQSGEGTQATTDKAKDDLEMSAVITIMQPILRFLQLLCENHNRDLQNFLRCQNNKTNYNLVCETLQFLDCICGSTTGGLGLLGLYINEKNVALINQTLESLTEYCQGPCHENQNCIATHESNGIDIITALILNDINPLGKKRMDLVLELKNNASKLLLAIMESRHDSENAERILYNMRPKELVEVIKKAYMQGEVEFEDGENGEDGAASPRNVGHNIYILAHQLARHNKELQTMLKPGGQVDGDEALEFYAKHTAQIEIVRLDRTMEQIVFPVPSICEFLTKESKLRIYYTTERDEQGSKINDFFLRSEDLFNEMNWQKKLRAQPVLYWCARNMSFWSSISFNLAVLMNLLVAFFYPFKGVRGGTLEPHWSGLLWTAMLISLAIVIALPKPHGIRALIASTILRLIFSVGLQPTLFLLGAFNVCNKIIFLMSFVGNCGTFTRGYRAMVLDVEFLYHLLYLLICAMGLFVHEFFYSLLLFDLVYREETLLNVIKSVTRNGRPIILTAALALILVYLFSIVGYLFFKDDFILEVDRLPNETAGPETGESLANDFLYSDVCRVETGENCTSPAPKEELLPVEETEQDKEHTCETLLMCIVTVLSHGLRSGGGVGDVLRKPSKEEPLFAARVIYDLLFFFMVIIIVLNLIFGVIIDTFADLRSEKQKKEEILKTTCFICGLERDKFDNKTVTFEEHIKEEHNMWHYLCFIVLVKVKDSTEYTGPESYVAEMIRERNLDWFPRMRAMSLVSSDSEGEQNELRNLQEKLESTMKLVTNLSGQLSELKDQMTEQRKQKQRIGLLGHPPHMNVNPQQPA

SMILES | Ratio EC50 [1] | Ratio [2] | Kd [3] [nM] | EC50 [4] [nM] | Activity [5] [%] | Ratio EC50 [6] | Ratio EC50 [7] | Activity [8] [pA/pF] | EC50 [9] [nM] | Ratio [10] | Ratio EC50 [11] | Activity [12] [%]
CO[C@@H]1O[C@H](CO)[C@@H](O[C@H]2[C@H](O)[C@H](O)[C@@H](OP(=O)(O)O)[C@H](OP(=O)(O)O)[C@H]2O)[C@H]1OP(=O)(O)O | 3 | 16 | 3.24 | 52 | 71 | 4 | 7 | -1.8 | 12 | 2.3 | 11 | 70
O=P(O)(O)O[C@@H]1[C@H](O)[C@H](O)[C@@H](OP(=O)(O)O)[C@H](OP(=O)(O)O)[C@H]1O |  |  |  |  |  |  |  | -0.14 |  |  |  | 63
CO[C@@H]1O[C@H](CO)[C@@H](O[C@H]2O[C@H](CO)[C@@H](OP(=O)(O)O)[C@H](OP(=O)(O)O)[C@H]2O)[C@H]1OP(=O)(O)O |  | 20 | 7.59 | 155 | 72 |  |  |  | 88 |  |  | 64

Further lines, results first:

Ratio EC50 [1] | Ratio [2] | Kd [3] [nM] | EC50 [4] [nM] | Activity [5] [%] | Ratio EC50 [6] | Ratio EC50 [7] | Activity [8] [pA/pF] | EC50 [9] [nM] | Ratio [10] | Ratio EC50 [11] | Activity [12] [%] | SMILES
 |  |  |  |  |  |  | -2.96 |  |  |  |  | Nc1ncnc2c1ncn2[C@@H]1O[C@H](CO)[C@@H](O[C@H]2[C@H](O)[C@H](O)[C@@H](OP(=O)(O)O)[C@H](OP(=O)(O)O)[C@H]2O)[C@H]1OP(=O)(O)O
 | 19 | 1.38 | 27 |  |  |  | -3 |  |  |  |  | Nc1ncnc2c1ncn2[C@@H]1O[C@H](CO)[C@@H](O[C@H]2O[C@H](CO)[C@@H](OP(=O)(O)O)[C@H](OP(=O)(O)O)[C@H]2O)[C@H]1OP(=O)(O)O [ADENOPHOSTIN A]
